ChEMBL document CHEMBL4028904, “Discovery of a Novel Series of Tankyrase Inhibitors by a Hybridization Approach” (J Med Chem, 2017)
In brackets after ≈: the same amount, converted by molar mass.

Experiments:
[1] = Apparent permeability across apical to basolateral side in MDCK cells expressing human MDR1 at 10 uM after 2 hrs by LC/MS/MS analysis; format: ADME, cell-based, Canis lupus familiaris; details: dog
[2] = system: Mus musculus; assay: Toxicity in immunocompetent BDF1 mouse allografted with mouse P388 cells assessed as animal discomfort at 15 to 30 mg/kg, po administered qd for 10 days measured on day 12 post last dose; format: organism-based; details: in vivo, 240 h
[3] = Terminal half life in Beagle dog at 7 mg/kg, po measured up to 24 hrs postdose; format: ADME, organism-based, Canis lupus familiaris; details: in vivo, read-out: beta t1/2 (converted)
[4] = Cmax in Sprague-Dawley rat at 14 mg/kg, po measured up to 24 hrs postdose; format: ADME, organism-based; parameters: dose 14 mg/kg, route oral; details: in vivo
[5] = Intrinsic clearance in human hepatocytes assessed per million cells at 3 uM measured up to 120 mins by LC-MS/MS analysis; format: ADME, cell-based, Hepatocyte; details: read-out: CLH
[6] = system: P388; assay: Antitumor activity against mouse P388 cells allografted in immunocompetent BDF1 mouse assessed as tumor growth inhibition at 30 mg/kg, po administered qd for 10 days measured on day 12 post last dose; format: functional; details: read-out: TGI
Outline: (§1)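 Immunocompetent BDF1 (DBA2 × C57Bl6j) mice were implanted with p388 cells and randomized after 2 days into vehicle (1% starch, n = 6) and two treatment groups (n = 5 each). Dosing was oral, once daily, for 10 days. Tumor size was measured by caliper at the end. Values are tumor size reduction relative to vehicle control.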

[7] = target: Cytochrome P450 3A4 (Homo sapiens, UniProt P08684); assay: Inhibition of CYP3A4 in human liver microsomes using midazolam as substrate after 30 mins by LC-MS/MS analysis; format: ADME
[8] = system: Liver; assay: Intrinsic clearance in human liver microsomes at 3 uM incubated up to 45 mins in presence of NADPH by LC-MS/MS analysis; format: ADME, microsome; details: 0.75 h
[9] = AUC (0 to t) in Beagle dog at 7 mg/kg, po measured up to 24 hrs postdose; format: ADME, organism-based, Canis lupus familiaris; parameters: time < 24 hr, dose 7 mg/kg, route oral; details: in vivo
[10] = Drug excretion in Sprague-Dawley rat feces at 7 mg/kg, iv or 14 mg/kg, po measured up to 24 hrs by LC-MS/MS; format: ADME, organism-based; details: in vivo
[11] = system: Canis familiaris; assay: Clearance in Beagle dog at 7 mg/kg, po measured up to 24 hrs postdose; format: ADME, organism-based, Canis lupus familiaris; details: in vivo
[12] = target: Cytochrome P450 2C19 (Homo sapiens, UniProt P33261); assay: Inhibition of CYP2C19 in human liver microsomes using mephenytoin as substrate after 30 mins by LC-MS/MS analysis; format: ADME
[13] = target: Poly [ADP-ribose] polymerase 1 (Homo sapiens, UniProt P09874); assay: Inhibition of recombinant human PARP1 expressed in Escherichia coli using NAD+ as substrate after 10 mins by fluorescence assay
[14] = target: Cytochrome P450 2D6 (Homo sapiens, UniProt P10635); assay: Inhibition of CYP2D6 in human liver microsomes using dextromethorphan as substrate after 30 mins by LC-MS/MS analysis; format: ADME
[15] = Inhibition of CYP1A in human liver microsomes using ethoxyresorufin as substrate after 30 mins by LC-MS/MS analysis; format: ADME
[16] = target: Serine/threonine-protein kinase 16 (Homo sapiens) (UniProt O75716); assay: Inhibition of TSF1 (unknown origin) at 10 uM after 60 mins in presence of [gamma-33P]-ATP by microplate scintillation counting
Outline: (§2)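 A panel of 320 wild-type protein kinases was screened with the compound at 10 μM. Activity is reported as percent inhibition.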

[17] = Apparent permeability across basolateral to apical side in MDCK cells expressing human MDR1 at 10 uM after 2 hrs by LC/MS/MS analysis; format: ADME, cell-based, Canis lupus familiaris; details: dog
[18] = target: Poly [ADP-ribose] polymerase 2 (Homo sapiens, UniProt Q9UGN5); assay: Inhibition of human GST-tagged PARP2 (2 to 583 residues) expressed in baculovirus infected Sf9 cell expression system using NAD+ as substrate after 4 hrs by fluorescence assay
[19] = system: Mus musculus; assay: Toxicity in immunocompetent BDF1 mouse allografted with mouse P388 cells assessed as body weight change at 15 to 30 mg/kg, po administered qd for 10 days measured on day 12 post last dose; format: organism-based; details: in vivo, 240 h
[20] = target: Protein mono-ADP-ribosyltransferase PARP16 (Homo sapiens, UniProt Q8N5Y8); assay: Inhibition of human PARP16 using NAD+ as substrate by fluorescence assay
[21] = Cmax in Beagle dog at 7 mg/kg, po measured up to 24 hrs postdose; format: ADME, organism-based, Canis lupus familiaris; parameters: dose 7 mg/kg, route oral; details: in vivo
[22] = system: P388; assay: Antitumor activity against mouse P388 cells allografted in immunocompetent BDF1 mouse assessed as tumor growth inhibition at 15 mg/kg, po administered qd for 10 days measured on day 12 post last dose; format: functional; details: read-out: TGI; outline: as §1
[23] = target: Maternal embryonic leucine zipper kinase (Homo sapiens) (UniProt Q14680); assay: Inhibition of MELK (unknown origin) at 10 uM after 60 mins in presence of [gamma-33P]-ATP by microplate scintillation counting; outline: as §2
[24] = system: Mus musculus; assay: Clearance in ICR mouse at 5 mg/kg, po measured up to 24 hrs; format: ADME, organism-based; details: in vivo
[25] = Terminal half life in ICR mouse at 5 mg/kg, po measured up to 24 hrs postdose; format: ADME, organism-based; details: in vivo, read-out: beta t1/2 (converted)
[26] = Cmax in ICR mouse at 5 mg/kg, po measured up to 24 hrs postdose; format: ADME, organism-based; parameters: dose 5 mg/kg, route oral; details: in vivo
[27] = system: Mus musculus; assay: Toxicity in immunodeficient nude Balb/c mouse xenografted with human COLO320DM cells assessed as body weight change at 15 to 60 mg/kg, po administered qd for 10 days measured on days 12, 17 and 21 post last dose; details: in vivo, 240 h
[28] = Oral bioavailability in Beagle dog at 7 mg/kg measured up to 24 hrs postdose; format: ADME, organism-based, Canis lupus familiaris; details: in vivo
[29] = Kinetic solubility of the compound in PBS buffer at pH 7.4 at 25 degC after 2 hrs; format: physicochemical; details: read-out: Kinetic_solubility
[30] = target: Protein mono-ADP-ribosyltransferase PARP14 (Homo sapiens, UniProt Q460N5); assay: Inhibition of human PARP14 using NAD+ as substrate by fluorescence assay
[31] = Oral bioavailability in ICR mouse at 5 mg/kg measured up to 24 hrs postdose; format: ADME, organism-based; details: in vivo
[32] = Oral bioavailability in Sprague-Dawley rat at 14 mg/kg measured up to 24 hrs postdose; format: ADME, organism-based; details: in vivo
[33] = target: cGMP-dependent protein kinase 1 (Homo sapiens) (UniProt Q13976); assay: Inhibition of PRKG1 (unknown origin) at 10 uM after 60 mins in presence of [gamma-33P]-ATP by microplate scintillation counting; outline: as §2
[34] = AUC (0 to t) in ICR mouse at 5 mg/kg, po measured up to 24 hrs postdose; format: ADME, organism-based; parameters: time < 24 hr, dose 5 mg/kg, route oral; details: in vivo
[35] = target: Protein mono-ADP-ribosyltransferase PARP4 (Homo sapiens, UniProt Q9UKK3); assay: Inhibition of human PARP4 using NAD+ as substrate by fluorescence assay
[36] = Drug excretion in Sprague-Dawley rat urine at 7 mg/kg, iv or 14 mg/kg, po measured up to 24 hrs by LC-MS/MS; format: ADME, organism-based; details: in vivo
[37] = system: COLO 320DM; assay: Antitumor activity against human COLO320DM cells xenografted in nude Balb/c mouse assessed as tumor growth inhibition at 30 mg/kg, po administered qd for 10 days measured on days 12, 17 and 21 post last dose; format: functional; details: 240 h, read-out: TGI
Outline: (§3)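 Tumor-bearing mice were randomized 2 days after inoculation into four groups: vehicle (1% starch, n = 4) and 15, 30 or 60 mg/kg (n = 5 each). Dosing was oral, once daily, for 10 days. Tumor size was measured by caliper on days 12, 17 and 21. Values are tumor volume reduction relative to vehicle-treated controls.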

[38] = target: Cytochrome P450 2C9 (Homo sapiens, UniProt P11712); assay: Inhibition of CYP2C9 in human liver microsomes using tolbutamide as substrate after 30 mins by LC-MS/MS analysis; format: ADME
[39] = AUC (0 to t) in Sprague-Dawley rat at 14 mg/kg, po measured up to 24 hrs postdose; format: ADME, organism-based; parameters: time < 24 hr, dose 14 mg/kg, route oral; details: in vivo
[40] = system: COLO 320DM; assay: Antitumor activity against human COLO320DM cells xenografted in nude Balb/c mouse assessed as tumor growth inhibition at 60 mg/kg, po administered qd for 10 days measured on days 12, 17 and 21 post last dose; format: functional; details: 240 h, read-out: TGI; outline: as §3
[41] = target: Protein mono-ADP-ribosyltransferase PARP10 (Homo sapiens, UniProt Q53GL7); assay: Inhibition of human PARP10 using NAD+ as substrate by fluorescence assay
[42] = system: COLO 320DM; assay: Antitumor activity against human COLO320DM cells xenografted in nude Balb/c mouse assessed as tumor growth inhibition at 15 mg/kg, po administered qd for 10 days measured on days 12, 17 and 21 post last dose; format: functional; details: 240 h, read-out: TGI; outline: as §3
[43] = target: Protein mono-ADP-ribosyltransferase PARP15 (Homo sapiens, UniProt Q460N3); assay: Inhibition of human PARP15 using NAD+ as substrate by fluorescence assay
[44] = system: Mus musculus; assay: Toxicity in immunodeficient nude Balb/c mouse xenografted with human COLO320DM cells assessed as animal discomfort at 15 to 60 mg/kg, po administered qd for 10 days measured on days 12, 17 and 21 post last dose; details: in vivo, 240 h
[45] = target: Protein mono-ADP-ribosyltransferase PARP3 (Homo sapiens, UniProt Q9Y6F1); assay: Inhibition of human PARP3 using NAD+ as substrate by fluorescence assay
[46] = target: Protein mono-ADP-ribosyltransferase PARP12 (Homo sapiens, UniProt Q9H0J9); assay: Inhibition of human PARP12 using NAD+ as substrate by fluorescence assay
[47] = target: Dual specificity protein kinase CLK2 (Homo sapiens) (UniProt P49760); assay: Inhibition of CLK2 (unknown origin) at 10 uM after 60 mins in presence of [gamma-33P]-ATP by microplate scintillation counting; outline: as §2
Sequence of Dual specificity protein kinase CLK2 (Homo sapiens) (P49760 whole entry, looked up): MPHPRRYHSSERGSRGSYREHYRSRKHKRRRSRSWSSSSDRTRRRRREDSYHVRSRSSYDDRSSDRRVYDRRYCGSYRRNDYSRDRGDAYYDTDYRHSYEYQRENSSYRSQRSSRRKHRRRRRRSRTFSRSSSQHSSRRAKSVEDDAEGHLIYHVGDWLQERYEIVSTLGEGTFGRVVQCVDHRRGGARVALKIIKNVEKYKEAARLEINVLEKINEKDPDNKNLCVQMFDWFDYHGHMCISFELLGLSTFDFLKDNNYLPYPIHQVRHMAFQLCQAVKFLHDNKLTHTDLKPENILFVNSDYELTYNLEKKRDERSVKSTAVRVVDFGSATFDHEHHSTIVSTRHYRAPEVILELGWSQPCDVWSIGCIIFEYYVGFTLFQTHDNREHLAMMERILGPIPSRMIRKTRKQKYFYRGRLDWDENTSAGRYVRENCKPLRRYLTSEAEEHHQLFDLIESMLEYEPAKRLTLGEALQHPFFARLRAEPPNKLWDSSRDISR

Sequence of Protein mono-ADP-ribosyltransferase PARP12 (Q9H0J9 whole entry): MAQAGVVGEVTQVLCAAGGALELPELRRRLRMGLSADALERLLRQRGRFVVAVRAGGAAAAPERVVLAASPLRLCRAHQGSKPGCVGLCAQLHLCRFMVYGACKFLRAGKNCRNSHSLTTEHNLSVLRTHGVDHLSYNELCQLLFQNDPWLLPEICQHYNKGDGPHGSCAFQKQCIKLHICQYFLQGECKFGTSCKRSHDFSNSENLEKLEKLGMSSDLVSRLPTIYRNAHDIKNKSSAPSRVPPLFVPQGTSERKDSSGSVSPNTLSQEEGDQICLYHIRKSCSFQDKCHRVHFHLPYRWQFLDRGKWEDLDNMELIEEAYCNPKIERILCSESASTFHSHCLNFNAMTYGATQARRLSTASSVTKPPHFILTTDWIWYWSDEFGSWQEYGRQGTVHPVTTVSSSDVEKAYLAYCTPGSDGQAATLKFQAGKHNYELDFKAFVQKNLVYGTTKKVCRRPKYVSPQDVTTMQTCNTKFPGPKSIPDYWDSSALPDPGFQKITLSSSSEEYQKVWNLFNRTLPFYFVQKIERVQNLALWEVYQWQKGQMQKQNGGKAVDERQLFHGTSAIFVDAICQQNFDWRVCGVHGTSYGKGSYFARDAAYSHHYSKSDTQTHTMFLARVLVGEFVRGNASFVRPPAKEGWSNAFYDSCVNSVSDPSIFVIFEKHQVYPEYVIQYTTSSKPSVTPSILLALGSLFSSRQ
Sequence of Protein mono-ADP-ribosyltransferase PARP4 (Q9UKK3 whole entry): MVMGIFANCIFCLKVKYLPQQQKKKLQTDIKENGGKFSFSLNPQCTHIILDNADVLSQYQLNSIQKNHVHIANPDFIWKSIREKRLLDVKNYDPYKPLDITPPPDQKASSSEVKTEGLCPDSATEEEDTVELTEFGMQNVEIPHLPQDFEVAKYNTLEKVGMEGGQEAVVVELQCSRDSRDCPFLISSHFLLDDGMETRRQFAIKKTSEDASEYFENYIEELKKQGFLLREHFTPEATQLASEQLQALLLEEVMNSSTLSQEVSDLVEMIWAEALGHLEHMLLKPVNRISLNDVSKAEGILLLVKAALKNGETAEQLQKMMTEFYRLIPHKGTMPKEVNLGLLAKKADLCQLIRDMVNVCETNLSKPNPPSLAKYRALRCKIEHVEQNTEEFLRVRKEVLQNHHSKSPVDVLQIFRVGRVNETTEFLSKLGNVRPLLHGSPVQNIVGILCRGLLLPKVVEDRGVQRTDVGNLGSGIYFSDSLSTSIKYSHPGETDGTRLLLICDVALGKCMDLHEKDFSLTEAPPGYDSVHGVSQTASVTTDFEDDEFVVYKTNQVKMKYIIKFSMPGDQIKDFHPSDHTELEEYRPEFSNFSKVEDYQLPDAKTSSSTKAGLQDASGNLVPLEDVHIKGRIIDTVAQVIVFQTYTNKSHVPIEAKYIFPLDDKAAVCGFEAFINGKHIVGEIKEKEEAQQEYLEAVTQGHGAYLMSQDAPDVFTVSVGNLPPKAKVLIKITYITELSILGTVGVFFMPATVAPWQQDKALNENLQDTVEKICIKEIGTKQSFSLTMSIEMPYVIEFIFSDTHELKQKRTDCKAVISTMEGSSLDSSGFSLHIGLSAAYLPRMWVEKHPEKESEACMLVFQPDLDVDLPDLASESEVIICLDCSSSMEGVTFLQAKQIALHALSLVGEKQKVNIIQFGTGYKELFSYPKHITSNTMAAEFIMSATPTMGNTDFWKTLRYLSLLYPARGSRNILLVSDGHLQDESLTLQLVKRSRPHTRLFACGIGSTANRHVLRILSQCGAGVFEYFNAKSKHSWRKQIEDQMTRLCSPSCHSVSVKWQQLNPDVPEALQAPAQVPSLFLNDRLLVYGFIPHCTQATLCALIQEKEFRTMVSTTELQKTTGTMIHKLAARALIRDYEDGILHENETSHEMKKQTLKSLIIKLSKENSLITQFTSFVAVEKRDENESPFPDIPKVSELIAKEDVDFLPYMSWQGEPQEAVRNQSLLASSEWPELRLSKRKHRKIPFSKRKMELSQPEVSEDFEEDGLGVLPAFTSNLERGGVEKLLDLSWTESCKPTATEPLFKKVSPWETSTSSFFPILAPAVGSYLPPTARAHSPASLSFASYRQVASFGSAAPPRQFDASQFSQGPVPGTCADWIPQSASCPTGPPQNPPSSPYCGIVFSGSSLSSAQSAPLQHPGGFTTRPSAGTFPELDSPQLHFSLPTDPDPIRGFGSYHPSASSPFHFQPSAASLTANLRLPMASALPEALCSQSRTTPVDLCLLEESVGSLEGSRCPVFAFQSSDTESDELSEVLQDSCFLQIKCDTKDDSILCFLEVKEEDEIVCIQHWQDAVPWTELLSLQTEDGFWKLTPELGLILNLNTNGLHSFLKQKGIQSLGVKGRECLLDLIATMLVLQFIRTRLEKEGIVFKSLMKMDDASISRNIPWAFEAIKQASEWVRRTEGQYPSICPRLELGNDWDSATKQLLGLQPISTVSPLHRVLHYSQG
Sequence of Protein mono-ADP-ribosyltransferase PARP3 (Q9Y6F1 whole entry): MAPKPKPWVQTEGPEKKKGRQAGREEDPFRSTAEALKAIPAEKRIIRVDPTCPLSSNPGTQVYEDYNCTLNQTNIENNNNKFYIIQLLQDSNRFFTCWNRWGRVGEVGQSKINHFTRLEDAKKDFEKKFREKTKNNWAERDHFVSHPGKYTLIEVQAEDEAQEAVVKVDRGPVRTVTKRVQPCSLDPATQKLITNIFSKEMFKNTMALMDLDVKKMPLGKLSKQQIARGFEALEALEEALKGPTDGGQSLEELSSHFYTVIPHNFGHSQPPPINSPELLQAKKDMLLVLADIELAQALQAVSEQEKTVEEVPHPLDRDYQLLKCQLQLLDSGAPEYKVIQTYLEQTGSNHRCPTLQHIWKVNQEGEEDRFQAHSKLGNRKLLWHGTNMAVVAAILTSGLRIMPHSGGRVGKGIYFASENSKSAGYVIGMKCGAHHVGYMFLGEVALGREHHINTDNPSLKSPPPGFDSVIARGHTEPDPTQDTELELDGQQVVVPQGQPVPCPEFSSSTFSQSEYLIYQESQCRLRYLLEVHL
Sequence of Serine/threonine-protein kinase 16 (Homo sapiens) (O75716 whole entry): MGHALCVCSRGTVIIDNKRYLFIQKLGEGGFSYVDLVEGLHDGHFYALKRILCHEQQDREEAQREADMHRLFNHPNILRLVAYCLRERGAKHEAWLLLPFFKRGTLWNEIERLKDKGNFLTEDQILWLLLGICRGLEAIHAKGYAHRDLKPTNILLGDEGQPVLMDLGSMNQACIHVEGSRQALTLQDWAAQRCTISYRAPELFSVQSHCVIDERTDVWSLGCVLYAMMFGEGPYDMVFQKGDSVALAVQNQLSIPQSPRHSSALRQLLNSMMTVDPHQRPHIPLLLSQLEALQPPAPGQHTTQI
Sequence of Maternal embryonic leucine zipper kinase (Homo sapiens) (Q14680 whole entry, looked up): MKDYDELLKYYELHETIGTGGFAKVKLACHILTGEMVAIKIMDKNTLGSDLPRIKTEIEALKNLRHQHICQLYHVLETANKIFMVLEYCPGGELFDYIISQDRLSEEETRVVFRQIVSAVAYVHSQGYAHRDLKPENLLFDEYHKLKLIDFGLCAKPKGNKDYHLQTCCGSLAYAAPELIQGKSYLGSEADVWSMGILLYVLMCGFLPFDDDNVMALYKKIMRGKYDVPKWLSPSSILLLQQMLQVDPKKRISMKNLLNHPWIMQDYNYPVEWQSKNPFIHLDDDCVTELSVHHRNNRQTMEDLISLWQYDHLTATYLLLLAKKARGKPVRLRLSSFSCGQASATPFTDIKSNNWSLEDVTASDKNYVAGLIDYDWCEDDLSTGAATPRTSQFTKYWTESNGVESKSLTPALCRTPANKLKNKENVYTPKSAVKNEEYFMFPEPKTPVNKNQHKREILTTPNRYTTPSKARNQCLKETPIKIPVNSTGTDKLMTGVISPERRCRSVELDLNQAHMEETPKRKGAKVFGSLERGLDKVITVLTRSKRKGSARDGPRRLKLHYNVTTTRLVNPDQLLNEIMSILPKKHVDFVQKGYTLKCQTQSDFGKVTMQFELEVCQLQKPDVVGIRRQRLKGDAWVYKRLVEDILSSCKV
Sequence of Cytochrome P450 2C9 (P11712 whole entry): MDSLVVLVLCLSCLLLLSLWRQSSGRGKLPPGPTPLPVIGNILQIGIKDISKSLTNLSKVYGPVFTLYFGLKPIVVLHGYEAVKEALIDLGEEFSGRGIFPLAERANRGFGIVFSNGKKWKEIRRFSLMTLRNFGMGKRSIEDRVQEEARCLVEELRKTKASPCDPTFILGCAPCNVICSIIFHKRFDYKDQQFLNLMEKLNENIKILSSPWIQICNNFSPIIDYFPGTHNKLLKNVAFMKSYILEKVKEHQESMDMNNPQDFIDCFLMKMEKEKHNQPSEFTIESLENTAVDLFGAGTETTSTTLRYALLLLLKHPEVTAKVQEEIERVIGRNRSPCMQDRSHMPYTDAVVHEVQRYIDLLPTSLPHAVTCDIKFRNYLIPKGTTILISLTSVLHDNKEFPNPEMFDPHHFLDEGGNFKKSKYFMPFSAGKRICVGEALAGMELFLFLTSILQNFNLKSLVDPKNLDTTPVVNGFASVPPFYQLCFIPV

SMILES: N#Cc1ccc2c(c1)[nH]c(=O)n2[C@H]1C[C@H](c2nnc(-c3ccncn3)n2-c2ccccc2Cl)C1
- Papp [1]: 5.3 ×10⁻⁷ cm/s
- Activity [2]: Non-Toxic
- half-life [3]: 4.7 h
- Cmax [4]: 843 ng/mL
- hepatocyte CLint at 3 µM [5]: 6.44 µL/min/1e6 cells
- inhibition in vivo at 30 mg/kg [6]: 57%
- IC50 [7]: 1.3 µM
- CLH [8]: 14.8 µL/min/mg
- AUC(0-t) at 24 h [9]: 27100 ng·h/mL
- Drug excretion [10]: Metabolite_Notdetected
- clearance [11]: 2.33 mL/min/kg
- IC50 [12]: > 25 µM
- IC50 [13]: > 100 µM
- IC50 [14]: > 25 µM
- IC50 [15]: > 25 µM
- inhibition [16]: 52%
- Papp [17]: 28.2 ×10⁻⁷ cm/s
- IC50 [18]: > 100 µM
- Activity [19]: Non-Toxic
- IC50 [20]: > 10 µM
- Cmax [21]: 5850 ng/mL
- inhibition in vivo at 15 mg/kg [22]: 32%
- inhibition [23]: 70%
- clearance [24]: 567 mL/min/kg
- half-life [25]: 1.5 h
- Cmax [26]: 124 ng/mL
- Activity [27]: Non-Toxic
- bioavailability [28]: 91%
- solubility kinetic at 2 h [29]: 31.2 µM (≈ 14.6 µg/mL)
- IC50 [30]: > 10 µM
- bioavailability [31]: 47%
- bioavailability [32]: 35%
- inhibition [33]: 66%
- AUC(0-t) at 24 h [34]: 145 ng·h/mL
- IC50 [35]: > 100 µM
- Drug excretion [36]: Metabolite_Notdetected
- inhibition in vivo at 30 mg/kg [37]: 63%
- IC50 [38]: 11.9 µM
- AUC(0-t) at 24 h [39]: 2760 ng·h/mL
- inhibition in vivo at 60 mg/kg [40]: 63%
- IC50 [41]: > 10 µM
- inhibition in vivo at 15 mg/kg [42]: 53%
- IC50 [43]: > 10 µM
- Activity [44]: Non-Toxic
- IC50 [45]: > 100 µM
- IC50 [46]: > 10 µM
- inhibition [47]: 73%
